The source of these data is PMC2651228 (Journal of medicinal chemistry, 2008).

Entries after “also recorded” stand apart in the source; their conditions may differ.

For assay [1], the system named is PC3M cells. Kind of assay: Cell migration in modified Boyden chambers, HGF-stimulated. It counts as cell-based. The note with it: HGF 50 ng/ml. The method in brief:
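PC3M cells pretreated with test compound for 24 h, then seeded at 200,000 cells per modified Boyden chamber. Migration stimulated with recombinant human HGF (50 ng/ml), with unstimulated cells run in parallel. Migrated cells counted by light microscopy in four fields (1 × 1.4 mm) per well, triplicate wells per condition. Means expressed as percent maximum ± standard deviation, with a dose-response series.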

In another assay the target is Grb2 SH2 domain (Homo sapiens, UniProt P62993). Nature of the assay: SPR direct binding, amine-coupled Grb2 SH2 domain. To be noted: for Ratio: Grb2, amine coupling, affinity relative to compound 2.
Assay [2] concerns the target proteins of SK-LMS-1 cell lysates (Homo sapiens, UniProt P62993). It counts as binding. The note with it: compound-conjugated SA beads, cell extracts. A digest of the protocol: (§1)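 Biotinylated test compound captured proteins from HGF-stimulated (25 ng/ml, 20 min) SK-LMS-1 detergent lysate on streptavidin beads, washed with 150–500 mM NaCl. Beads exchanged into 100 mM ammonium bicarbonate, reduced (10 mM DTT, 1 h, 51°C), alkylated (55 mM iodoacetamide, 45 min, 25°C) and trypsin-digested 6 h at 25°C. Acidified peptides analysed by nLC-ESI-MS/MS (ion trap, top-seven data-dependent) and searched against human NCBI database.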

The target in a further assay is Grb2 (Homo sapiens, UniProt P62993). The class given is binding. The note with it: SK-LMS-1 lysate; for Capture of Grb2 on compound-conjugated SA beads (anti-Grb2 immunoblot): compound 3 uM, washes 150-500 mM NaCl. A digest of the protocol:
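SK-LMS-1 cells serum-deprived 16 h, stimulated with recombinant human HGF (25 ng/ml) for 20 min and lysed in cold non-ionic detergent buffer. Biotinylated test compound (3 uM) incubated with lysate 1 h on ice. Streptavidin beads then mixed in 1 h at 4°C and washed 5 times in lysis buffer with increasing NaCl (150–500 mM). Read-out: SDS-PAGE and anti-Grb2 immunoblot.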
Background: A western blot detects proteins with antibodies after separation by electrophoresis.

The next assay concerns the target Biotin-Grb2 SH2 domain (Homo sapiens, UniProt P62993). Nature of the assay: SPR direct binding, streptavidin-captured biotin-Grb2 SH2 domain. To be noted: Biotin-Grb2, SA capture; reference line of the ratio.
Assay [3] deals with PC3M cells. Kind of assay: Lamellipodia formation at wound edge, phalloidin staining, PC3M. It counts as cell-based. The note with it: HGF + 1 uM compound.
Another assay deals with angiogenesis. To be noted: cited from earlier work.
The test system of assay [4] is PAK1. Nature of the assay: PAK1 nuclear translocation. The class given is cell-based. The note with it: PC3M cells, 16 h, relative to nuclear CREB. The method in brief: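 PC3M cells treated with test compound for 16 h. Nuclear extracts prepared in high-salt buffer, resolved by SDS-PAGE and immunoblotted for PAK1, with CREB immunoblotted as reference.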
The test system of the next assay is MDCK cells. Nature of the assay: Lamellipodia formation at wound edge, phalloidin staining, MDCK. To be noted: HGF + 1 uM compound. It counts as cell-based, canine.
Assay [5] concerns PAK1. Kind of assay: PAK1 activation. To be noted: PC3M cells, 1 uM, 16 h. The class given is cell-based. The method in brief: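 PC3M cells serum-deprived and either treated with test compound (1 uM) or left untreated for 16 h. They were then left unstimulated or briefly stimulated with HGF (50 ng/mL) for set times. Lysates run on SDS-PAGE and immunoblotted with anti-phospho-PAK1 antibody, with total PAK1 immunoblot as loading control.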

The test system of assay [6] is Grb2 and focal adhesion kinase (FAK). The note with it: treatment of cells; cited from earlier work.
A further assay relates to tumor metastasis. The note with it: cited from earlier work.
Another assay deals with cell motility. To be noted: cited from earlier work.
Assay [7] relates to Grb2-EGFR and Grb2-c-Met interactions. The note with it: co-immunoprecipitation; cited from earlier work.
The test system of assay [8] is proteins of SK-LMS-1 cell lysates. The class given is binding, human. To be noted: cell lysates; two or more unique peptides observed. A digest of the protocol: as §1

Sequence of Grb2 SH2 domain (P62993 60-152 limits assumed): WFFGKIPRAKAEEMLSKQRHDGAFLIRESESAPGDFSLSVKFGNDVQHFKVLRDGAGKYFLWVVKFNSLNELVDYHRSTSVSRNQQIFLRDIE
Sequence of Grb2 (P62993 whole entry): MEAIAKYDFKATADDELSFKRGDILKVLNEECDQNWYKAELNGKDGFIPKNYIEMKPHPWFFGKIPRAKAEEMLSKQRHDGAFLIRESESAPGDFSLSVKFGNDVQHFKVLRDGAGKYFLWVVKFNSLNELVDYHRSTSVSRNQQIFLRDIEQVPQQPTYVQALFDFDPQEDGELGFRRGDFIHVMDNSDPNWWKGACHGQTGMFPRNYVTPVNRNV
Sequence of Biotin-Grb2 SH2 domain (P62993 60-152 limits assumed): as the sequence (P62993 60-152 limits assumed) above
Sequence of proteins of SK-LMS-1 cell lysates (Homo sapiens, UniProt P62993) (P62993 whole entry): as the sequence (P62993 whole entry) above

Consider `NC(=O)C[C@H](NC(=O)C1(NC(=O)[C@H](Cc2ccc(O)cc2)NC(=O)C(=O)O)CCCCC1)C(=O)NCCCc1cccc2c(OC(=O)CCCCCNC(=O)CCCC[C@@H]3SC[C@@H]4NC(=O)N[C@@H]43)cccc12` [Compound 4, (4R,5S,6S)-6-[5-(2-Oxo-hexahydro-thieno[3,4-d]imidazol-6-yl)-pentanoylamino]-hexanoic acid 5-{3-[3-carbamoyl-2-({1-[3-(4-hydroxy-phenyl)-2-(oxylyl-amino)-propionylamino]-cyclohexylcarbonyl}-amino)-propionylamino]-propyl}-naphthalen-1-yl ester], for which the “Inhibition of cell migration (in words)” value in the assay on PC3M cells [1] is “No inhibition of cell migration”. In addition, on Grb2 SH2 domain (assay not stated), the “Grb2 SH2 domain binding affinity (in words)” value is recorded as “very poor Grb2 SH2 domain binding affinity”. In assay [2], the “Capture of Grb2 tryptic peptides (ESI-MS/MS)” value was “not by compound 4-conjugated beads”. Also, the “Capture of Grb2 on compound-conjugated SA beads (anti-Grb2 immunoblot)” value on Grb2 was “did not capture Grb2”.
As for `NC(=O)C[C@H](NC(=O)C1(NC(=O)[C@H](Cc2ccc(C(C(=O)O)C(=O)O)cc2)NC(=O)C(=O)O)CCCCC1)C(=O)NCCCc1cccc2c(O)cccc12` [Compound 2, 2-{4-[2-(1-(1S)-{2-Carbamoyl-1-[3-(5-hydroxy-naphthalen-1-yl)-propylcarbamoyl]-ethylcarbamoyl}-cyclohexylcarbamoyl)-2-(2S)-(oxalyl-amino)-ethyl]-phenyl}-malonic acid], the Ratio at Grb2 SH2 domain and at Biotin-Grb2 SH2 domain was 1 in each case.
As to `NC(=O)C[C@H](NC(=O)C1(NC(=O)[C@H](Cc2ccc(C(C(=O)O)C(=O)O)cc2)NC(=O)C(=O)O)CCCCC1)C(=O)NCCCc1cccc2ccccc12` [Compound 1], in the assay with PC3M cells [3], the “Actin reorganization and lamellipodia formation (phalloidin staining)” value is reported as “markedly reduced phalloidin staining at the leading edge”. Also, the “Inhibition of cell migration (in words)” value in the assay with PC3M cells [1] was “Inhibition of cell migration”. Moreover, in the assay on angiogenesis, the Angiogenesis result is recorded as “inhibit”. Besides, the PAK1 nuclear translocation result in the assay on PAK1 [4] is reported as “decreased PAK1 nuclear translocation”. In the assay with MDCK cells, the “Lamellipodia extension into the wound” value was “significantly reduced the area and distance that lamellipodia extended into the wound”. For the same compound, the “Steady state level of PAK1 autophosphorylation” value with PAK1 [5] (no HGF) is “little effect”. In addition, the “HGF-stimulated PAK1 activation” value in the assay on PAK1 [5] (then HGF 50 ng/mL) is “completely inhibited”. Also, at Biotin-Grb2 SH2 domain, the Ratio worked out at 1. Also, in assay [6], the “HGF-stimulated physical association between Grb2 and FAK” value is “disrupts HGF-stimulated physical association between Grb2 and focal adhesion kinase (FAK)”. Moreover, the “Tumor metastasis in vivo” value in the assay with tumor metastasis was “inhibit”. Moreover, the Cell motility result with cell motility was “blocks cell motility in a dose dependent fashion; also recorded: can inhibit cell motility”. The “Grb2-EGFR and Grb2-c-Met interactions” value in [7] is “able to disrupt Grb2-EGFR and Grb2-c-Met interactions”.
Turning to `NC(=O)C[C@H](NC(=O)C1(NC(=O)[C@H](Cc2ccc(C(C(=O)O)C(=O)O)cc2)NC(=O)C(=O)O)CCCCC1)C(=O)NCCCc1cccc2c(OC(=O)CCCCCNC(=O)CCCC[C@@H]3SC[C@@H]4NC(=O)N[C@@H]43)cccc12` [Compound 3], the “Inhibition of cell migration (in words)” value in the assay on PC3M cells [1] was “significant and potent inhibition of migration”. Also, the Ratio on Grb2 SH2 domain was 3. In addition, in assay [2], the “Capture of Grb2 tryptic peptides (ESI-MS/MS)” value was “captured by compound 3-conjugated SA beads”. The “Protein Name (identified by mass spectrometry, captured by streptavidin-immobilized 3, but not by streptavidin-immobilized 4)” value in assay [8] was “histone H2B family ^b; also recorded: ribosomal protein S23; also recorded: ribosomal protein L17; also recorded: ribosomal protein S17; also recorded: pyruvate kinase 3 ^a”. For the same compound, on Grb2 (SA-bound compound), the “Capture of Grb2 SH3 domain-associated proteins (immunoblot)” value was “revealed the presence of Nck1, Nck2, Gab1 and Sos1”. In addition, the “Capture of Grb2 on compound-conjugated SA beads (anti-Grb2 immunoblot)” value at Grb2 is on record as “Grb2 was clearly retained”.
